Data taken from ChEMBL document CHEMBL2413079, “Synthesis of novel psoralen analogues and their in vitro antitumor activity” (2013).

Columns and labels:
Assay type in all cases: functional
TCC-SUP = experiment: Growth inhibition of human TCCSUP cells after 48 hrs by MTS assay
Outline: (§1)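 Cells grown in DMEM with 10% FBS (15% FBS for TCC-SUP) and 1% penicillin/streptomycin. DMSO stocks freshly diluted in medium; five concentrations tested over 48 h exposure. MTS reagent added for 2 h at 37 °C, 5% CO2, then absorbance read at 490 nm. Viability taken as % of control; GI50 from dose–response curve. Three independent cultures, 4 wells per concentration.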

MDA-MB-231 = experiment: Growth inhibition of human MDA-MB-231 cells after 48 hrs by MTS assay; conditions: MDA-MB-231, 48 h; outline: as §1
HeLa = experiment: Growth inhibition of human HeLa cells after 48 hrs by MTS assay; outline: as §1

| Compound | GI50 (TCC-SUP) | GI50 (MDA-MB-231) | GI50 (HeLa) |
| --- | --- | --- | --- |
| O=c1ccc2c(ccc3c4ccccc4[nH]c23)o1 | 27 nM | 230 nM | 46 nM |
| CCOC(=O)c1cc2c(ccc3c4ccccc4[nH]c23)oc1=O | 30 nM | 413 nM | 37 nM |
| Cc1cc(=O)oc2cc3c(cc12)oc1ccccc13 | 41 nM | 60 nM | 35 nM |
| O=C(O)c1cc2c(ccc3c4ccccc4[nH]c23)oc1=O | 18 nM | 265 nM | 47 nM |
| Cc1cc(=O)oc2cc3[nH]c4ccccc4c3cc12 | 66 nM | 78 nM | 42 nM |
